Key:
[1] = Cell cycle arrest in human KB/HeLa cells assessed as G2/M phase accumulation at 0.1 nM after 24 hrs by FACS analysis; type: functional, cell-based
How it was run: (§1)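 Subconfluent KB/HeLa cells exposed to a range of compound concentrations for 24 h at 37 °C, then detached and fixed in 70% ethanol. DNA stained with propidium iodide after RNase digestion and measured by flow cytometry. Cell-cycle phase fractions taken from cell cycle analysis software. At least two replicates.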

[2] = Cell cycle arrest in human KB/HeLa cells assessed as G1 phase accumulation at 1000 nM after 24 hrs by FACS analysis; type: functional, cell-based; how it was run: as §1
K562 = assay: Antiproliferative activity against human K562 cells after 48 hrs; type: functional, cell-based; details: K562, 48 h
How it was run: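 K562 cells (RPMI 1640, 10% FBS, 37 °C, 5% CO2) plated at 2 × 10⁵ cells/mL. Compounds dissolved in DMSO/methanol 1:1, vehicle 0.5%. Cells counted in a Neubauer chamber after 48 h and expressed as % of untreated control. Triplicate wells, three experiments. IC50 from nonlinear regression.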

[3] = Cell cycle arrest in human KB/HeLa cells assessed as G2/M phase accumulation after 24 hrs by FACS analysis; type: functional, cell-based; how it was run: as §1
[4] = Cell cycle arrest in human KB/HeLa cells assessed as G2/M phase accumulation at 100 nM after 24 hrs by FACS analysis; type: functional, cell-based; how it was run: as §1
[5] = Cell cycle arrest in human KB/HeLa cells assessed as G2/M phase accumulation at 1000 nM after 24 hrs by FACS analysis; type: functional, cell-based; how it was run: as §1
[6] = Cell cycle arrest in human KB/HeLa cells assessed as S phase accumulation at 100 nM after 24 hrs by FACS analysis; type: functional, cell-based; how it was run: as §1
Tubulin [7] = target: T1, Tubulin (Sus scrofa, UniProt P02554+P02550); assay: Displacement of [3H]Colchicine from pig biotinylated tubulin after 2 hrs by SPA; type: protein assay
[8] = Cell cycle arrest in human KB/HeLa cells assessed as G2/M phase accumulation at 316 nM after 24 hrs by FACS analysis; type: functional, cell-based; how it was run: as §1
Tubulin [9] = target: T1, Tubulin; assay: Displacement of [3H]paclitaxel from pig biotinylated tubulin after 2 hrs by SPA; type: protein assay
[10] = Cell cycle arrest in human KB/HeLa cells assessed as S phase accumulation at 3.16 nM after 24 hrs by FACS analysis; type: functional, cell-based; how it was run: as §1
RKO [11] = assay: Antiproliferative activity against human RKO cells containing ecdysone-inducible expression vector of p27kipl by XTT assay; type: functional, cell-based
How it was run: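 RKO cells carried an ecdysone-inducible p27Kip1 vector and were tested with and without induction. On day 1 they were plated with or without 3 µM ponasterone A, which gives G1 arrest, at 2 × 10⁴ cells/well induced or 6 × 10³ not induced, then held 24 h at 37 °C. Compound was then added for 48 h at 37 °C, followed by a standard XTT assay. IC50 came from nonlinear regression, n ≥ 2.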

Tubulin [12] = target: T1, Tubulin; assay: Inhibition of pig brain tubulin polymerization after 30 mins by turbidimetric assay
How it was run: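 Microtubule protein from porcine brain (80–90% tubulin, 10–20% MAPs), purified by two disassembly/reassembly cycles. Assay buffer: 20 mM PIPES pH 6.8, 80 mM NaCl, 0.5 mM MgCl2, 1 mM EGTA, 1 mM DTT. Protein at 1.2 mg/mL with 0.6 mM GTP final, 1% DMSO final, 37 °C.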

SF-268 = assay: Antiproliferative activity against human SF268 cells by XTT assay; type: functional, cell-based
How it was run: (§2)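 XTT metabolic read-out. Cells seeded at 1 × 10³–8 × 10⁴ cells/well for logarithmic growth and exposed to graded concentrations for 48 h. At least two replicates. IC50 from nonlinear regression of dose-response curves. LT12/MDR: rat LT12 with ectopic human MDR-1. L1210/VCR: MDR-1 expressing, MRP-1 negative.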

[13] = Cell cycle arrest in human KB/HeLa cells assessed as S phase accumulation at 316 nM after 24 hrs by FACS analysis; type: functional, cell-based; how it was run: as §1
SK-OV-3 = assay: Antiproliferative activity against human SKOV3 cells by XTT assay; type: functional, cell-based
How it was run: (§3)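 XTT metabolic-activity read-out of proliferation. Cells were seeded at 1 × 10³-8 × 10⁴ cells/well for logarithmic growth and exposed to a range of compound concentrations for 48 h. IC50 came from nonlinear regression of dose-response curves, with at least two replicates. The P388/Adr subline was doxorubicin-selected with elevated MDR-1.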

[14] = Cell cycle arrest in human KB/HeLa cells assessed as S phase accumulation at 0.3 nM after 24 hrs by FACS analysis; type: functional, cell-based; how it was run: as §1
[15] = Cell cycle arrest in human KB/HeLa cells assessed as S phase accumulation at 31.6 nM after 24 hrs by FACS analysis; type: functional, cell-based; how it was run: as §1
P388 [16] = assay: Antiproliferative activity against mouse P388 cells after 48 hrs by XTT assay; type: functional, cell-based; details: P388, 48 h; how it was run: as §3
RKO [17] = assay: Antiproliferative activity against human RKO cells by XTT assay; type: functional, cell-based
How it was run: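 RKO colon cells with ecdysone-inducible p27Kip1. Day 1: plated with or without 3 µM ponasterone A for 24 h, giving G1 arrest when induced (2 × 10⁴ cells/well induced; 6 × 10³ not induced). Day 2: compound added (DMSO control) for 48 h at 37 °C, then standard XTT. At least duplicate. IC50 by nonlinear regression.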

[18] = Cell cycle arrest in human KB/HeLa cells assessed as G2/M phase accumulation at 1 nM after 24 hrs by FACS analysis; type: functional, cell-based; how it was run: as §1
[19] = Cell cycle arrest in human KB/HeLa cells assessed as G1 phase accumulation at 100 nM after 24 hrs by FACS analysis; type: functional, cell-based; how it was run: as §1
[20] = Cell cycle arrest in human KB/HeLa cells assessed as G2/M phase accumulation at 0.3 nM after 24 hrs by FACS analysis; type: functional, cell-based; how it was run: as §1
[21] = Cell cycle arrest in human KB/HeLa cells assessed as S phase accumulation at 1000 nM after 24 hrs by FACS analysis; type: functional, cell-based; how it was run: as §1
[22] = Cell cycle arrest in human KB/HeLa cells assessed as G2/M phase accumulation at 31.6 nM after 24 hrs by FACS analysis; type: functional, cell-based; how it was run: as §1
[23] = Cell cycle arrest in human KB/HeLa cells assessed as G2/M phase accumulation at 3.16 nM after 24 hrs by FACS analysis; type: functional, cell-based; how it was run: as §1
[24] = Cell cycle arrest in human KB/HeLa cells assessed as G1 phase accumulation at 0.1 nM after 24 hrs by FACS analysis; type: functional, cell-based; how it was run: as §1
L1210 [25] = assay: Antiproliferative activity against vincristine-resistance MRP1 negative mouse L1210 cells expressing human MDR1 after 48 hrs by XTT assay; type: functional, cell-based; details: L1210, 48 h; how it was run: as §2
[26] = Cell cycle arrest in human KB/HeLa cells assessed as G1 phase accumulation at 31.6 nM after 24 hrs by FACS analysis; type: functional, cell-based; how it was run: as §1
P388 [27] = assay: Antiproliferative activity against doxorubicin-resistant mouse P388 cells expressing MDR1 protein after 48 hrs by XTT assay; type: functional, cell-based; details: P388, 48 h; how it was run: as §3
[28] = Antiproliferative activity against human KB/HeLa cells by XTT assay; type: functional, cell-based; how it was run: as §2
NCI-H460 = assay: Antiproliferative activity against human NCI-H460 cells by XTT assay; type: functional, cell-based; how it was run: as §2
[29] = Cell cycle arrest in human KB/HeLa cells assessed as G1 phase accumulation at 0.3 nM after 24 hrs by FACS analysis; type: functional, cell-based; how it was run: as §1
[30] = Cell cycle arrest in human KB/HeLa cells assessed as G1 phase accumulation at 3.16 nM after 24 hrs by FACS analysis; type: functional, cell-based; how it was run: as §1
[31] = Cell cycle arrest in human KB/HeLa cells assessed as G1 phase accumulation at 10 nM after 24 hrs by FACS analysis; type: functional, cell-based; how it was run: as §1
L1210 [32] = assay: Antiproliferative activity against mouse L1210 cells after 48 hrs by XTT assay; type: functional, cell-based; details: L1210, 48 h; how it was run: as §3
[33] = Antiproliferative activity against rat LT12 cells after 48 hrs by XTT assay; type: functional, cell-based; details: LT12, 48 h; how it was run: as §3
[34] = Cell cycle arrest in human KB/HeLa cells assessed as S phase accumulation at 1 nM after 24 hrs by FACS analysis; type: functional, cell-based; how it was run: as §1
[35] = Cell cycle arrest in human KB/HeLa cells assessed as S phase accumulation at 10 nM after 24 hrs by FACS analysis; type: functional, cell-based; how it was run: as §1
[36] = Cell cycle arrest in human KB/HeLa cells assessed as S phase accumulation at 0.1 nM after 24 hrs by FACS analysis; type: functional, cell-based; how it was run: as §1
[37] = Antiproliferative activity against rat LT12 cells ectopic expression of human MDR1 after 48 hrs by XTT assay; type: functional, cell-based; details: LT12, 48 h; how it was run: as §2
[38] = Cell cycle arrest in human KB/HeLa cells assessed as G1 phase accumulation at 1 nM after 24 hrs by FACS analysis; type: functional, cell-based; how it was run: as §1
[39] = Cell cycle arrest in human KB/HeLa cells assessed as G1 phase accumulation at 316 nM after 24 hrs by FACS analysis; type: functional, cell-based; how it was run: as §1
[40] = Cell cycle arrest in human KB/HeLa cells assessed as G2/M phase accumulation at 10 nM after 24 hrs by FACS analysis; type: functional, cell-based; how it was run: as §1

COc1ccc(C(=O)C=C2c3ccccc3C(=O)c3ccccc32)cc1
Activity [1]: 13.2% | Activity [2]: 2.3% | IC50 (K562): 70 nM | EC50 [3]: 90 nM | Activity [4]: 74.9% | Activity [5]: 88.5% | Activity [6]: 16.7% | IC50 (Tubulin [7]): 400 nM | Activity [8]: 92.8% | IC50 (Tubulin [9]): > 100000 nM | Activity [10]: 26.2% | IC50 (RKO [11]): > 9000 nM | IC50 (Tubulin [12]): 520 nM | IC50 (SF-268): 60 nM | Activity [13]: 6.2% | IC50 (SK-OV-3): 60 nM | Activity [14]: 27.1% | Activity [15]: 34.1% | IC50 (P388 [16]): 40 nM | IC50 (RKO [17]): 80 nM | Activity [18]: 11.6% | Activity [19]: 8.4% | Activity [20]: 10.8% | Activity [21]: 9.2% | Activity [22]: 8.4% | Activity [23]: 11.8% | Activity [24]: 60.7% | IC50 (L1210 [25]): 50 nM | Activity [26]: 57.5% | IC50 (P388 [27]): 50 nM | IC50 [28]: 60 nM | IC50 (NCI-H460): 70 nM | Activity [29]: 62.1% | Activity [30]: 62% | Activity [31]: 62.7% | IC50 (L1210 [32]): 50 nM | IC50 [33]: 50 nM | Activity [34]: 26.1% | Activity [35]: 26% | Activity [36]: 26.1% | IC50 [37]: 50 nM | Activity [38]: 62.3% | Activity [39]: 1% | Activity [40]: 11.3%

CC[C@]1(O)C[C@H]2CN(CCc3c([nH]c4ccccc34)[C@@](C(=O)OC)(c3cc4c(cc3OC)N(C=O)[C@H]3[C@@](O)(C(=O)OC)[C@H](OC(C)=O)[C@]5(CC)C=CCN6CC[C@]43[C@@H]65)C2)C1 [VINCRISTINE]
Activity [1]: 11.1% | EC50 [3]: 2.4 nM | Activity [4]: 4.8% | Activity [6]: 1% | Activity [8]: 5.9% | Activity [10]: 26% | Activity [13]: 0.2% | Activity [14]: 24% | Activity [15]: 0.5% | Activity [18]: 17.2% | Activity [19]: 95.1% | Activity [20]: 11.7% | Activity [22]: 7.2% | Activity [23]: 65.8% | Activity [24]: 61.2% | Activity [26]: 92.6% | Activity [29]: 64.5% | Activity [30]: 6.5% | Activity [31]: 86.7% | Activity [34]: 28.3% | Activity [35]: 6.5% | Activity [36]: 27.7% | Activity [38]: 53.7% | Activity [39]: 93.8% | Activity [40]: 13.1%

COc1ccc(C(=O)C=C2c3ccccc3C(=O)c3ccccc32)cc1OC
IC50 (K562): 1300 nM | IC50 (RKO [11]): > 9000 nM | IC50 (Tubulin [12]): 6000 nM | IC50 (SF-268): 2700 nM | IC50 (P388 [16]): 900 nM | IC50 (RKO [17]): 510 nM | IC50 (L1210 [25]): 970 nM | IC50 (P388 [27]): 1100 nM | IC50 [28]: 1080 nM | IC50 (NCI-H460): 1400 nM | IC50 (L1210 [32]): 970 nM | IC50 [33]: 370 nM | IC50 [37]: 440 nM
